Experimental data reported in ChEMBL document CHEMBL5724801, “EUbOPEN Chemogenomics Library - Multiplex” (2024).
Several values for one entry are separate records, joined by “and”; a condition that tells them apart may be missing. Equal values may be shown once.

Test system: HEK-293T
Test: Multiplex assay against HEK293T
Type: toxicity, cell-based
Conditions: human
Procedure, shortened: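 Cells were classed with CellPathfinder machine-learning gating, first as Hoechst high-intensity objects or normal cells, then (normal cells) as healthy, pyknosed or fragmented nuclei, and finally (pyknosed cells) as mitotic or apoptotic. Staining of live cells at seeding used Hoechst33342, BioTracker Green Microtubule Cytoskeleton Dye, MitoTracker Red and Annexin V Alexa Fluor 680, with imaging on a CQ1 microscope at 37°C and 5% CO2 after compound addition. Tubulin, mitochondrial-mass and membrane-permeability phenotypes are per cents of healthy-nucleus cells.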

[1] = 12 h, 1 µM, compound concentration 1 uM
[2] = 12 h, 10 µM, compound concentration 10 uM
[3] = 24 h, 1 µM, compound concentration 1 uM
[4] = 24 h, 10 µM, compound concentration 10 uM
[5] = 48 h, 1 µM, compound concentration 1 uM
[6] = 48 h, 10 µM, compound concentration 10 uM

CC[C@H](Nc1ncnc2[nH]cnc12)c1nc2cccc(F)c2c(=O)n1-c1ccccc1 [IDELALISIB]
Population Apoptotic (%) [1]: 9.6% and 7.3% | Population Fragmented Nuclei (%) [1]: 0.69% and 2.22% | Population Healthy Nuclei (%) [1]: 58.33% and 21.67% | Population Hoechst High Intensity Objects (%) [1]: 0% | Population Membrane Permeable-Phenotype (%) [1]: 1.19% and 0% | Population Mitochondria Different-Phenotype (%) [1]: 34.13% and 17.95% | Population Mitotic Cells (%) [1]: 90.4% and 92.7% | Population Normal (%) [1]: 100% | Population Pyknosed Nuclei (%) [1]: 40.97% and 76.11% | Total Cell Count [1]: 432 and 180 | Population Apoptotic (%) [2]: 16.78% and 14.29% | Population Fragmented Nuclei (%) [2]: 0.89% and 4.58% | Population Hoechst High Intensity Objects (%) [2]: 0% | Population Membrane Permeable-Phenotype (%) [2]: 0% and 7.69% | Population Mitochondria Different-Phenotype (%) [2]: 29.11% and 15.38% | Population Mitotic Cells (%) [2]: 83.22% and 85.71% | Population Normal (%) [2]: 100% | Population Pyknosed Nuclei (%) [2]: 63.84% and 86.93% | Population Tubulin-Different-Phenotype (%) [2]: 34.18% and 38.46% | Total Cell Count [2]: 224 and 153 | Population Apoptotic (%) [3]: 20.57% and 16.42% | Population Fragmented Nuclei (%) [3]: 1.62% and 1.42% | Population Healthy Nuclei (%) [3]: 75.57% and 35.07% | Population Hoechst High Intensity Objects (%) [3]: 0% | Population Membrane Permeable-Phenotype (%) [3]: 1.07% and 0% | Population Mitochondria Different-Phenotype (%) [3]: 15.42% and 12.16% | Population Mitotic Cells (%) [3]: 79.43% and 83.58% | Population Normal (%) [3]: 100% | Population Pyknosed Nuclei (%) [3]: 22.82% and 63.51% | Population Tubulin-Different-Phenotype (%) [3]: 9.85% and 5.41% | Total Cell Count [3]: 618 and 211 | Population Apoptotic (%) [4]: 22.55% and 30.43% | Population Fragmented Nuclei (%) [4]: 2.07% and 3.7% | Population Healthy Nuclei (%) [4]: 62.76% and 25.31% | Population Hoechst High Intensity Objects (%) [4]: 0.34% and 0% | Population Membrane Permeable-Phenotype (%) [4]: 2.75% and 2.44% | Population Mitochondria Different-Phenotype (%) [4]: 40.11% and 19.51% | Population Mitotic Cells (%) [4]: 77.45% and 69.57% | Population Normal (%) [4]: 99.66% and 100% | Population Pyknosed Nuclei (%) [4]: 35.17% and 70.99% | Population Tubulin-Different-Phenotype (%) [4]: 61.54% and 26.83% | Total Cell Count [4]: 291 and 162 | Population Apoptotic (%) [5]: 5.47% and 12.5% | Population Fragmented Nuclei (%) [5]: 2.71% and 1.53% | Population Healthy Nuclei (%) [5]: 87.1% and 67.82% | Population Hoechst High Intensity Objects (%) [5]: 0% and 0.38% | Population Membrane Permeable-Phenotype (%) [5]: 5.58% and 2.26% | Population Mitochondria Different-Phenotype (%) [5]: 15.63% and 14.69% | Population Mitotic Cells (%) [5]: 94.53% and 87.5% | Population Normal (%) [5]: 100% and 99.62% | Population Apoptotic (%) [6]: 17.44% and 25.24% | Population Fragmented Nuclei (%) [6]: 2.23% and 1.97% | Population Healthy Nuclei (%) [6]: 80.32% and 47.29% | Population Hoechst High Intensity Objects (%) [6]: 0.2% and 0% | Population Membrane Permeable-Phenotype (%) [6]: 6.31% and 1.04% | Population Mitochondria Different-Phenotype (%) [6]: 64.39% and 55.21% | Population Mitotic Cells (%) [6]: 82.56% and 74.76% | Population Normal (%) [6]: 99.8% and 100% | Population Pyknosed Nuclei (%) [6]: 17.44% and 50.74% | Total Cell Count [6]: 494 and 203

O=S(=O)(c1ccccc1)c1cnc2c(N3CCNCC3)cccc2c1 [INTEPIRDINE]
Population Apoptotic (%) [1]: 40% and 50% | Population Fragmented Nuclei (%) [1]: 7% | Population Healthy Nuclei (%) [1]: 80% and 74% | Population Hoechst High Intensity Objects (%) [1]: 7% and 10% | Population Membrane Permeable-Phenotype (%) [1]: 0% | Population Mitochondria Different-Phenotype (%) [1]: 54% and 69% | Population Mitotic Cells (%) [1]: 60% and 50% | Population Normal (%) [1]: 92% and 89% | Population Pyknosed Nuclei (%) [1]: 12% and 17% | Population Tubulin-Different-Phenotype (%) [1]: 43% and 23% | Total Cell Count [1]: 403 and 336 | Population Apoptotic (%) [2]: 51% and 46% | Population Fragmented Nuclei (%) [2]: 8% and 4% | Population Healthy Nuclei (%) [2]: 72% and 79% | Population Hoechst High Intensity Objects (%) [2]: 10% and 7% | Population Membrane Permeable-Phenotype (%) [2]: 0% | Population Mitochondria Different-Phenotype (%) [2]: 70% and 76% | Population Mitotic Cells (%) [2]: 48% and 53% | Population Normal (%) [2]: 89% and 92% | Population Pyknosed Nuclei (%) [2]: 18% and 15% | Population Tubulin-Different-Phenotype (%) [2]: 58% and 50% | Total Cell Count [2]: 326 and 349 | Population Apoptotic (%) [3]: 28% and 58% | Population Fragmented Nuclei (%) [3]: 6% and 7% | Population Healthy Nuclei (%) [3]: 80% and 85% | Population Hoechst High Intensity Objects (%) [3]: 5% | Population Membrane Permeable-Phenotype (%) [3]: 0% | Population Mitochondria Different-Phenotype (%) [3]: 35% and 43% | Population Mitotic Cells (%) [3]: 71% and 41% | Population Normal (%) [3]: 94% | Population Pyknosed Nuclei (%) [3]: 12% and 7% | Population Tubulin-Different-Phenotype (%) [3]: 26% and 14% | Total Cell Count [3]: 530 and 416 | Population Apoptotic (%) [4]: 52% and 51% | Population Fragmented Nuclei (%) [4]: 11% and 9% | Population Healthy Nuclei (%) [4]: 75% and 82% | Population Hoechst High Intensity Objects (%) [4]: 6% and 4% | Population Membrane Permeable-Phenotype (%) [4]: 0% | Population Mitochondria Different-Phenotype (%) [4]: 50% and 61% | Population Mitotic Cells (%) [4]: 47% and 48% | Population Normal (%) [4]: 93% and 95% | Population Pyknosed Nuclei (%) [4]: 12% and 8% | Population Tubulin-Different-Phenotype (%) [4]: 33% and 42% | Total Cell Count [4]: 439 and 458 | Population Apoptotic (%) [5]: 17% and 25% | Population Fragmented Nuclei (%) [5]: 12% and 13% | Population Healthy Nuclei (%) [5]: 80% and 79% | Population Hoechst High Intensity Objects (%) [5]: 4% and 3% | Population Membrane Permeable-Phenotype (%) [5]: 1% and 0% | Population Mitochondria Different-Phenotype (%) [5]: 25% and 26% | Population Mitotic Cells (%) [5]: 82% and 75% | Population Normal (%) [5]: 95% and 96% | Population Pyknosed Nuclei (%) [5]: 7% and 6% | Population Tubulin-Different-Phenotype (%) [5]: 16% and 12% | Total Cell Count [5]: 866 and 641 | Population Apoptotic (%) [6]: 40% and 18% | Population Fragmented Nuclei (%) [6]: 14% and 11% | Population Healthy Nuclei (%) [6]: 75% and 82% | Population Hoechst High Intensity Objects (%) [6]: 4% | Population Membrane Permeable-Phenotype (%) [6]: 0% | Population Mitochondria Different-Phenotype (%) [6]: 45% and 38% | Population Mitotic Cells (%) [6]: 59% and 81% | Population Normal (%) [6]: 95% | Population Pyknosed Nuclei (%) [6]: 10% and 5% | Population Tubulin-Different-Phenotype (%) [6]: 30% and 27% | Total Cell Count [6]: 606 and 673

C=C(C)[C@H]1CN[C@H](C(=O)O)[C@H]1CC(=O)O [KAINIC ACID]
Population Apoptotic (%) [1]: 11.5% and 6.48% | Population Fragmented Nuclei (%) [1]: 2.06% and 6.54% | Population Healthy Nuclei (%) [1]: 64.6% and 22.88% | Population Hoechst High Intensity Objects (%) [1]: 0% | Population Membrane Permeable-Phenotype (%) [1]: 0.91% and 0% | Population Mitochondria Different-Phenotype (%) [1]: 37.44% and 14.29% | Population Mitotic Cells (%) [1]: 88.5% and 93.52% | Population Normal (%) [1]: 100% | Population Pyknosed Nuclei (%) [1]: 33.33% and 70.59% | Total Cell Count [1]: 339 and 153 | Population Apoptotic (%) [2]: 12.5% and 13.33% | Population Fragmented Nuclei (%) [2]: 12.27% and 2.55% | Population Hoechst High Intensity Objects (%) [2]: 0.26% and 0% | Population Membrane Permeable-Phenotype (%) [2]: 0% | Population Mitochondria Different-Phenotype (%) [2]: 22.58% and 24.24% | Population Mitotic Cells (%) [2]: 87.5% and 86.67% | Population Normal (%) [2]: 99.74% and 100% | Total Cell Count [2]: 384 and 157 | Population Apoptotic (%) [3]: 14% and 18.07% | Population Fragmented Nuclei (%) [3]: 2.44% and 4.97% | Population Healthy Nuclei (%) [3]: 77.19% and 43.48% | Population Hoechst High Intensity Objects (%) [3]: 0% | Population Membrane Permeable-Phenotype (%) [3]: 0.79% and 1.43% | Population Mitochondria Different-Phenotype (%) [3]: 12.14% and 7.14% | Population Mitotic Cells (%) [3]: 86% and 81.93% | Population Normal (%) [3]: 100% | Population Pyknosed Nuclei (%) [3]: 20.37% and 51.55% | Population Tubulin-Different-Phenotype (%) [3]: 8.97% and 5.71% | Population Apoptotic (%) [4]: 9.33% and 14.16% | Population Fragmented Nuclei (%) [4]: 9.95% and 0% | Population Healthy Nuclei (%) [4]: 77.19% and 40.84% | Population Hoechst High Intensity Objects (%) [4]: 0% | Population Membrane Permeable-Phenotype (%) [4]: 0.22% and 0% | Population Mitochondria Different-Phenotype (%) [4]: 11.33% and 7.69% | Population Mitotic Cells (%) [4]: 90.67% and 85.84% | Population Normal (%) [4]: 100% | Population Tubulin-Different-Phenotype (%) [4]: 4.89% and 1.28% | Population Apoptotic (%) [5]: 7.41% and 12.12% | Population Fragmented Nuclei (%) [5]: 6.01% and 2.75% | Population Healthy Nuclei (%) [5]: 85.97% and 71.37% | Population Hoechst High Intensity Objects (%) [5]: 0.07% and 0% | Population Membrane Permeable-Phenotype (%) [5]: 5.09% and 4.4% | Population Mitochondria Different-Phenotype (%) [5]: 10.62% and 17.03% | Population Mitotic Cells (%) [5]: 92.59% and 87.88% | Population Normal (%) [5]: 99.93% and 100% | Population Apoptotic (%) [6]: 13.71% and 22.5% | Population Fragmented Nuclei (%) [6]: 7.14% and 1.13% | Population Healthy Nuclei (%) [6]: 83.02% and 68.8% | Population Hoechst High Intensity Objects (%) [6]: 0% and 0.75% | Population Membrane Permeable-Phenotype (%) [6]: 4.88% and 2.19% | Population Mitochondria Different-Phenotype (%) [6]: 10.71% and 14.75% | Population Mitotic Cells (%) [6]: 86.29% and 77.5% | Population Normal (%) [6]: 100% and 99.25%
